H9c2 TAG inh: reduces triacylglycerol accumulation in H9c2 cells. inhibition, % at 12.5 µM. hit rate 0.66% among 230,000. Nile Red lipid (TAG) fluorescence; cells loaded with 200 µM oleic acid;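 active = pattern-corrected inhibition of lipid staining of at least 50% with the nuclear-stain viability signal not falling by more than 50%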;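 note: 0% = DMSO wells and 100% = triacsin C control wells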
PG9 Ab binder: small molecules binding HIV-1 gp120 antibody PG9; TR-FRET gp120-PG9 antibody binding; inhibition, % at 6.7 µM; hit rate 0.43% among 360,000; in the data active = inhibition above about 8.5%
T cruzi inh: T. cruzi replication inhibition | AID 1885 | hit rate 1.4% among 300,000 | inhibition, % (concentration not given with the values) | T. cruzi beta-gal in NIH3T3, luminescence, 90 h;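 active = mean inhibition across valid replicates above about 55%, limit read from the data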;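 note: signal also drops with host cell toxicity which is not excluded here; 0% = plate median of DMSO wells and 100% = zero luminescence signal; higher percent means less beta-gal luminescence so fewer parasites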
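Incubation – ≥90 h infection period, 3 h prior cell attachment · System – NIH/3T3 fibroblasts plus reporter T. cruzi · Doses – compound pinned at 50 nL/well, DMSO · Read-out basis – percent inhibition of parasite-derived β-gal signal · Signal – luminescent β-galactosidase signal after 60 min lysis · Also added – 5000 T. cruzi trypomastigotes/well · Medium – Low-serum DMEM with 2% FBS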
beta cell repl: inducers of beta-cell replication in MIN6 cells | hit rate 0.29% among 330,000 | proliferation, % at 10 µM | MIN6 cells proliferation, ATPlite luminescence, 48 h; cells starved in 0.2% serum; 100% = growth in 10% serum;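 active = compounds whose signal lies at least 3.5 SD above the mean of all wells on their plate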;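 note: 0% = DMSO-treated cells in low-serum medium and 100% = 10% serum control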
hiPSC survival: enhancers of human iPSC single-cell survival; hiPSC single-cell survival, ATPlite luminescence; 100% = ROCK inhibitor wells, 0% = DMSO; survival enhancement, % at 20 µM; hit rate 0.044% among 360,000; AID 602274; in the data active = survival enhancement above about 18%;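 note: cells exposed to compounds for 16 hours before the ATP read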
NR1D1 modulator: Rev-erb alpha (human) modulation. hit rate 0.79% among 370,000. Rev-erbα–FITC-DNA binding, fluorescence polarization, 90 min. P20393. activity, % at 10 µM;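 active = activity above about 14%, limit read from the data; passing the limit was not always enough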;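 note: 0% = DMSO wells with 35 nM protein and 100% = DMSO wells with 750 nM protein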
Target sequence (P20393 whole entry, looked up): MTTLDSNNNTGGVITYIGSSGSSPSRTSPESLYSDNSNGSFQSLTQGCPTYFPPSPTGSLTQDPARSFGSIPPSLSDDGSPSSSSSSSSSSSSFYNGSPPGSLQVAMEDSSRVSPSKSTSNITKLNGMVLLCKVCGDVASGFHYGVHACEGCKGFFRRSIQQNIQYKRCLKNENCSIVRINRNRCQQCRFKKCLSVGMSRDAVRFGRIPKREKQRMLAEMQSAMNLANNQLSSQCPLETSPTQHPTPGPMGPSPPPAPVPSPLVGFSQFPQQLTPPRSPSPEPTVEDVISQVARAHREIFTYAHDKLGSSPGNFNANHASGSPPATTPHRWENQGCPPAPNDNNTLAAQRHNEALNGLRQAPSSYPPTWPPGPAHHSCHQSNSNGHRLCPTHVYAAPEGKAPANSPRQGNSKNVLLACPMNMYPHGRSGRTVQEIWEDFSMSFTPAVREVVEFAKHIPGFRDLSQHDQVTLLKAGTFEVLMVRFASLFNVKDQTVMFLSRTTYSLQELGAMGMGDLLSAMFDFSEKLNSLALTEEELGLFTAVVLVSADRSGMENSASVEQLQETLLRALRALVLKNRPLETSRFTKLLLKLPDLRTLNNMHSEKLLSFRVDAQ
TAG conf: confirmation of triacylglycerol accumulation inhibitors; hit rate 71% among 990; shares compounds with H9c2 TAG inh; H9c2 lipid accumulation, Nile Red fluorescence; cells loaded with 200 µM oleic acid; AID 651629; inhibition, % at 12.5 µM;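 active = mean inhibition across replicates of 40% or more; inactive = mean inhibition below 40%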;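 note: plate controls were DMSO only wells for no effect and Triacsin C treated wells for full effect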
An asterisk follows results filed as active; nt = no result shown. The list is not random: actives were taken first. Their share in the collection is about 2.9%.

SMILES	H9c2 TAG inh	PG9 Ab binder	T cruzi inh	beta cell repl	hiPSC survival	NR1D1 modulator	TAG conf
Cc1csc2c(=O)sc(NC(=O)c3ccc(F)cc3)nc12	-4	-3	-10	0	0	3	nt
O=C(Nc1ccncc1)C1CCCN(S(=O)(=O)c2cccc3cccnc23)C1 (stereo unspecified)	60*	0	-30	1	0	8	41*
COc1ccccc1NS(=O)(=O)c1cccc(C(=O)NCc2ccncc2)c1	-4	-1	-2	-1	0	-2	nt
COc1ccc(-c2c(-c3ccc(OC)c(F)c3)c3ccccc3n2C)cc1	11	-2	nt	-5	4	3	nt
Cc1cc(N2CCOCC2)nc2ccc(NC(=O)C3CCC(C)CC3)cc12 (stereo unspecified)	54*	8	8	-4	5	-2	37
Cc1ccc(/C=N/NC(=O)Cc2c[nH]c3ccccc23)c(C)c1	54*	-1	-8	0	1	-4	44*
CC(Sc1ccccc1)C(=O)N1CCN(S(=O)(=O)c2ccc(Cl)cc2)CC1 (stereo unspecified)	nt	-2	5	0	0	-2	nt
CCOC(=O)N1CCN(C(=O)Cn2cc3c(n2)CCCC3)CC1	nt	1	-20	-1	-3	-8	nt
CC1CCN(c2nc3ccc(C(=O)N4CCN(Cc5ccccc5)CC4)cc3s2)CC1	-2	0	13	-4	-1	-3	nt
COc1cccc(NC(=S)N(Cc2ccco2)C(C)c2ccco2)c1 (stereo unspecified)	-13	-3	-6	2	2	0	nt
Cc1ccc(Oc2ccc(S(=O)(=O)N3CCOCC3)cc2C(N)=O)c(-n2nc3ccccc3n2)c1	50*	-1	-2	-3	0	1	46*
C=CCN1C(=O)/C(=C2\SC(N3CCOCC3)=NC2=O)c2cc(Br)ccc21	58*	-2	15	-1	7	2	50*
O=C(NNC(=O)C1CCCO1)c1ccc([N+](=O)[O-])cc1 (stereo unspecified)	nt	-2	13	0	0	0	nt
CSc1sc(-c2ccnc(=S)[nH]2)c(-c2ccccc2)c1C#N	75*	-1	5	0	0	7	4
COc1ccc(NC2=NC(=S)N(c3ccc(C)cc3)C23CCCCC3)cc1	57*	0	-14	-3	4	2	30
CCOC(=O)c1cc(CC)sc1NC(=O)c1ccc(N2CCOCC2)c([N+](=O)[O-])c1	nt	nt	-13	1	-2	-4	nt
Cc1ccc(C)c(Cn2c(=O)n(CCCC(=O)NCc3ccco3)c(=O)c3ccccc32)c1	nt	-1	20	0	0	4	nt
CS(=O)(=O)c1ccc(C(=O)OCC(=O)N2CCOCC2)cc1[N+](=O)[O-]	62*	0	nt	nt	5	0	59*
COc1ccc([C@H]2C[C@H](O)[C@@H](n3cc(-c4ccc(F)cc4)nn3)CN2Cc2cccs2)cc1	59*	-1	nt	nt	-2	12	52*
CC(C)(C)c1ccc(/C=N/NC(=O)Cc2c[nH]c3ccccc23)cc1	58*	-1	34	-6	-3	5	42*
O=[N+]([O-])c1ccc(/C=N/Nc2ncccc2[N+](=O)[O-])s1	64*	-1	-27	-3	-1	5	33
COc1cc(Cn2c(-c3nonc3N)nc3ccccc32)ccc1C	66*	0	34	-2	-2	3	62*
CC(C)(C)n1nnnc1C(c1ccc(Cl)cc1)N(Cc1cccnc1)Cc1ccco1 (stereo unspecified)	-27	1	39	-4	6	-1	nt
CCN(CC)S(=O)(=O)c1ccc(NC(=O)CCNC(=O)c2ccco2)cc1	nt	-3	-9	0	0	3	nt
CCOC(=O)c1sc2nc(CSc3ccccc3)nc(NCCN(C)C)c2c1C	52*	-3	4	-7	0	2	62*
SMILES	H9c2 TAG inh	PG9 Ab binder	T cruzi inh	beta cell repl	hiPSC survival	NR1D1 modulator	TAG conf
COc1cc(-c2nnc3n2N=C(c2ccccc2)CS3)cc(OC)c1OC	90*	-1	33	1	5	2	66*
COC(=O)c1cc(C(=O)N2CCN(c3ccccc3OC)CC2)cc([N+](=O)[O-])c1	51*	-2	-75	-3	0	-4	85*
OCCCn1c(C2CCCN2c2nc(-c3ccc(F)cc3)cs2)nc2cc(C(F)(F)F)ccc21 (stereo unspecified)	60*	-1	30	-9	-2	0	57*
Cc1cccc(-c2nc3ccccc3c(=O)n2NC(=O)c2cccnc2Cl)c1	nt	-1	-16	-1	-1	1	nt
CC1(C)Nc2ccccc2C(=O)N1c1ccc(Br)cc1	-5	2	-5	0	0	-1	nt
CCS(=O)(=O)N1CCC(C(=O)NCCN2CCOCC2)CC1	nt	-1	0	0	-1	5	nt
CCOC(=O)c1[nH]c(C)c(C(=O)OC(C)C(=O)Nc2ncc(Cl)cc2Cl)c1C (stereo unspecified)	57*	-2	4	-1	-1	-1	39
O=C(CSc1nccn1-c1ncc(C(F)(F)F)cc1Cl)c1ccc(Br)cc1	nt	nt	3	-3	-2	nt	nt
Cc1ccc(-c2nc3c(Br)cc(C)cn3c2Cc2cccc(Cl)c2)cc1	nt	5	nt	nt	nt	12	nt
CN(C)CCC1Sc2ccccc2Oc2ccccc21 (stereo unspecified)	33	-1	26	-3	-1	-4	nt
NC(=O)N/N=C/c1ccc([N+](=O)[O-])o1	-2	-1	nt	-5	-2	-2	nt
COCCNC(=O)c1cc2c(-c3ccc(Cl)cc3)nn(C)c2s1	52*	1	-1	5	-1	-7	45*

Compound activity from PubChem BioAssay.
